{"data": "Experimental data of several laboratories", "target": "Rhodopsin kinase GRK1 (GRK1, Homo sapiens, UniProt Q15835)", "One construct used (Q15835 1-563)": "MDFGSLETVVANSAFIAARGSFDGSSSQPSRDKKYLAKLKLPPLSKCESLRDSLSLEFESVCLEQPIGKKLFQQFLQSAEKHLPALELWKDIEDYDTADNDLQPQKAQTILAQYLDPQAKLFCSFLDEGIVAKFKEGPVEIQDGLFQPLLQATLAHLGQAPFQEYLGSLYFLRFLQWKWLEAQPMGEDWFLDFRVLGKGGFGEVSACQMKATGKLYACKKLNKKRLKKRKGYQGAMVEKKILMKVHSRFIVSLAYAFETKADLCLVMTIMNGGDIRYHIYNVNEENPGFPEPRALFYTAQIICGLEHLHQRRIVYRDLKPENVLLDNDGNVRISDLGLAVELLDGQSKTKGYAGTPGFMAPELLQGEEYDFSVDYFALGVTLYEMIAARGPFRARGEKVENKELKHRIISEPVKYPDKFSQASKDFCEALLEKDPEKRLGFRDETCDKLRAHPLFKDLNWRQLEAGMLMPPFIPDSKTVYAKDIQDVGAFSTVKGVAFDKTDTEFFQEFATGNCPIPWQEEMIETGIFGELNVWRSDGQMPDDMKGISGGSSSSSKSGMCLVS", "note": "Each line is one published result; the experiments were not run side by side."}
{"Compound": "Cn1c2c(Cl)c(Cl)ccc2c2cc[nH]c(=O)c21", "effect on": "thermal stability", "method": "DSF", "tested at": "10 µM", "measurement": "ΔTm", "value": "1.5 °C"}
{"Compound": "CNCc1ccccc1-c1csc([C@H](C)Nc2nc(C)nc3cc(OC)c(OC)cc23)c1", "effect on": "cell-free assay", "method": "competition with immobilised ligand", "tested at": "1 µM", "measurement": "remaining binding", "value": "100%"}
{"Compound": "Cc1ccc(C(=O)NCc2ccsc2)cc1C#Cc1cn(C(C)C)c2ncnc(N)c12", "effect on": "enzyme activity", "action": "inhibitor", "tested at": "1 µM", "measurement": "activity vs control", "value": "106%"}
{"Compound": "Cc1cc(NC(=O)c2cccc3cc(-c4cccc5[nH]nc(N)c45)ccc23)ccc1F", "effect on": "enzyme activity", "action": "inhibitor", "tested at": "0.1 µM", "measurement": "activity vs control", "value": "85%"}
{"Compound": "O=C(N1CCS(=O)(=O)CC1)N1C[C@H](c2ccc(OC(F)(F)F)cc2)C[C@H](c2nc(C3CC3)no2)C1", "effect on": "cell-free assay", "method": "competition with immobilised ligand", "tested at": "1 µM", "measurement": "remaining binding", "value": "92%"}
{"Compound": "Cc1ccc(NC(=O)c2ccc(C)c(C(F)(F)F)c2)cc1C#Cc1nn(C2CCC(O)CC2)c2ncnc(N)c12 (stereo not drawn)", "effect on": "cell-free assay", "tested at": "10 µM", "measurement": "remaining signal", "value": "94%"}
{"Compound": "O=C(NS(=O)(=O)c1ccc(NCC2CCOCC2)c([N+](=O)[O-])c1)c1ccc(N2CCN(Cc3ccc(C(F)(F)F)cc3-c3ccc(Cl)cc3)CC2)cc1Oc1cnc2[nH]ccc2c1", "effect on": "cell-free assay", "method": "competition with immobilised ligand", "tested at": "1 µM", "measurement": "remaining binding", "value": "100%"}
{"Compound": "Cn1c2c(c3ccc(Cl)c(Cl)c31)C(C#N)C1(CCNCC1)NC2=O (racemic)", "effect on": "thermal stability", "method": "DSF", "tested at": "10 µM", "measurement": "ΔTm", "value": "2.4 °C"}
{"Compound": "Cc1cc(NC(=O)c2cccc(S(F)(F)(F)(F)F)c2)cc(-n2ccn3nc(-c4cccnc4)cc23)c1", "effect on": "cell-free assay", "method": "competition with immobilised ligand", "tested at": "1 µM", "measurement": "remaining binding", "value": "50.4%"}
{"Compound": "Cn1c2c(Cl)c(Cl)ccc2c2cc(N)[nH]c(=O)c21", "effect on": "thermal stability", "method": "DSF", "tested at": "10 µM", "measurement": "ΔTm", "value": "0.5 °C"}
{"Compound": "Cc1cnc(NC2CCOCC2)nc1-n1cnc(C(=O)NC(CN)c2cc(F)cc(Cl)c2)c1 (stereo not drawn)", "effect on": "enzyme activity", "action": "inhibitor", "method": "radiometric", "tested at": "1 µM", "measurement": "remaining activity", "value": "98%"}
{"Compound": "COc1ccc2cc(OCC3(C(=O)O)CN(C(=O)c4ccc(F)cc4)C3)ccc2c1", "effect on": "cell-free assay", "method": "competition with immobilised ligand", "tested at": "1 µM", "measurement": "remaining binding", "value": "100%"}
{"Compound": "N#CC1c2c([nH]c3c(Cl)c(Cl)ccc23)C(=O)NC12CCCCC2 (racemic)", "effect on": "thermal stability", "method": "DSF", "tested at": "10 µM", "measurement": "ΔTm", "value": "0.6 °C"}
{"Compound": "CN1CC(Oc2cnc(C#N)cc2-c2ccn3nc(NC(=O)C4CC4)cc3c2)C1", "effect on": "enzyme activity", "action": "inhibitor", "tested at": "1 µM", "measurement": "inhibition", "value": "1%"}
{"Compound": "O=C(Nc1cnn(-c2csc(C(=O)NC3COC3)c2)c1)Nc1ccccc1Cl", "effect on": "enzyme activity", "action": "inhibitor", "tested at": "5 µM", "measurement": "remaining activity", "value": "91.9%"}
